Measured values from ChEMBL document CHEMBL4190301, “Isolation, Structure Elucidition, and Immunosuppressive Activity of Diterpenoids from Ligularia fischeri” (J Nat Prod, 2017).
The source made the active and inactive calls. The rule behind the calls is not given here.

Key:
[1] = system: HMy2.C1R; assay: Immunosuppressive activity in human HMy2.C1R cells assessed as cell growth inhibition at 2.5 to 40 uM after 48 hrs by SRB assay; format: functional, cell-based
Procedure, shortened: (§1)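 Human B lymphoblast HMy2.CIR cells were seeded in 96-well plates in medium with 5% FBS. After 24 h, a plate was TCA-fixed as time zero (T0). Cells were then exposed to DMSO or compound at 2.5–40 μM for 48 h, fixed with 10% TCA and stained with 0.4% SRB in 1% HOAc. Bound dye was solubilized in 10 mM Trizma base and read at 540 nm. Percentage growth was calculated from T0, control and treated absorbances; mean ± SD, n = 3.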

[2] = system: HMy2.C1R; assay: Immunosuppressive activity in human HMy2.C1R cells assessed as cell growth inhibition after 48 hrs by SRB assay
[3] = system: HMy2.C1R; assay: Immunosuppressive activity in human HMy2.C1R cells assessed as cell growth at 40 uM after 48 hrs by SRB assay relative to control; format: functional; procedure, shortened: as §1
[4] = system: HMy2.C1R; assay: Immunosuppressive activity in human HMy2.C1R cells assessed as cell growth at 20 uM after 48 hrs by SRB assay relative to control; format: functional; procedure, shortened: as §1
[5] = system: HMy2.C1R; assay: Immunosuppressive activity in human HMy2.C1R cells assessed as cell growth at 10 uM after 48 hrs by SRB assay relative to control; format: functional; procedure, shortened: as §1
[6] = system: HMy2.C1R; assay: Immunosuppressive activity in human HMy2.C1R cells assessed as cell growth at 5 uM after 48 hrs by SRB assay relative to control; format: functional; procedure, shortened: as §1
[7] = system: HMy2.C1R; assay: Immunosuppressive activity in human HMy2.C1R cells assessed as cell growth at 2.5 uM after 48 hrs by SRB assay relative to control; format: functional; procedure, shortened: as §1
[8] = system: HMy2.C1R; assay: […] in human HMy2.C1R cells at 2.5 to 40 uM after 48 hrs by SRB assay; format: functional, cell-based; procedure, shortened: as §1

C[C@@]12CC[C@@H](O)[C@@](C)(C(=O)O)[C@H]1CC[C@@]13C[C@@H](CC[C@H]12)[C@@](O)(CO)C3
inhibition [1]: inactive

CC1(C)CCC[C@]2(C(=O)O)[C@@H]1CC[C@@]13C[C@@H](CC[C@H]12)[C@](C)(O)C3
inhibition [1]: inactive

C[C@]12CCC[C@@]3(COC1=O)[C@@H]1CC[C@@H]4C[C@@]1(CC[C@@H]32)C[C@@]4(C)O
IC50 [2]: 56.3 µM | Ratio [3]: 0.6 | Ratio [4]: 0.683 | Ratio [5]: 0.762 | Ratio [6]: 0.809 | Ratio [7]: 0.849

C[C@]12CCC[C@]3(COC1=O)[C@@H]2C[C@H](O)[C@@]12C[C@@H](CC[C@]13O)[C@](C)(O)C2
inhibition [1]: inactive

COc1cc(/C=C/C(=O)OC[C@@]2(O)C[C@@]34CC[C@@H]5C(C)(C)CCC[C@@]5(C(=O)O)[C@@H]3CC[C@@H]2C4)ccc1O
inhibition [1]: inactive

C[C@]12CCC[C@]3(COC1=O)[C@@H]2CC[C@@]12C[C@@H](CC[C@]13O)[C@](C)(O)C2
Activity [8]: Dose-dependent effect

CC1(C)CCC[C@]2(C=O)[C@@H]1CC[C@@]13C[C@@H](CC[C@H]12)[C@@](O)(CO)C3
IC50 [2]: 13.3 µM | Ratio [3]: 0.301 | Ratio [4]: 0.455 | Ratio [5]: 0.525 | Ratio [6]: 0.685 | Ratio [7]: 0.791

C=C[C@](C)(O)CC[C@@H]1C(=C)CC[C@@H]2C(C)(C)C[C@@H](O)C[C@@]12C
IC50 [2]: 31.4 µM | Ratio [3]: 0.39 | Ratio [4]: 0.648 | Ratio [5]: 0.761 | Ratio [6]: 0.812 | Ratio [7]: 0.934

CC1(C)CCC[C@]2(C)[C@@H]1CC[C@@]13C[C@@H](CC[C@H]12)[C@](C)(O)C3
inhibition [1]: inactive

C=C1[C@H](O)CC[C@@H]2[C@@]3(C)CC[C@](C)(O)C[C@@H]3CC[C@@]12C
Activity [8]: Dose-dependent effect

CC1(C)CCC[C@]2(C=O)[C@@H]1CC[C@@]13C[C@@H](CC[C@H]12)[C@](C)(O)C3
inhibition [1]: inactive

C[C@]12CCC[C@@]3(COC1=O)[C@@H]1[C@@H]4C[C@@H]5C[C@@]1(CC[C@@H]32)C[C@]5(C)O4
inhibition [1]: inactive

CC1(C)CCC[C@]2(C(=O)O)[C@@H]1CC[C@@]13C[C@@H](CC[C@H]12)[C@@](O)(CO)C3
inhibition [1]: inactive
